# The list is not random: actives were taken first. Their share in the collection is about 2.5%.
# SENP6 inh: inhibitors of human SENP6 protease. Q9GZR1. Recombinant SENP6 catalytic domain, aminoluciferin luminescence. inhibition, % at 10 µM. 330,000 compounds, 1.8% hits. AID 2599;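 active means inhibition above about 50% at the single tested dose, limit read from the data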;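 further: plate controls were DMSO wells with enzyme for no effect and DMSO wells lacking enzyme for full effect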
# SENP8 block-1: inhibitors of human SENP8 protease; Q96LD8; recombinant SENP8, Nedd8 substrate fluorescence; inhibition, % at 20 µM; 360,000 compounds, 0.64% hits; AID 602440; in the data active means inhibition mostly above about 40%, no sharp cut-off; inactive means mostly below about 27%
# Target sequence (Q96LD8 whole entry, looked up): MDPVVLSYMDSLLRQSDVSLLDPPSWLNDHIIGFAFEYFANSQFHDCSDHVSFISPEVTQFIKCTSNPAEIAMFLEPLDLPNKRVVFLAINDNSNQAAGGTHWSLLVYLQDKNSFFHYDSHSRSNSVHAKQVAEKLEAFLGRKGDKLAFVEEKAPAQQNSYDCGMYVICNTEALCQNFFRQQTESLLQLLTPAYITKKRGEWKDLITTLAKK
# SENP8 block-2: SENP8 protease inhibition; Q96LD8; purified SENP8, Z-RLRGG-aminoluciferin cleavage, luminescence; inhibition, % at 10 µM; 330,000 compounds, 1.2% hits; in the data active means inhibition above about 50%
# SENP7 inh: SENP7 protease inhibition | inhibition, % at 5 µM | Q9BQF6 | AID 434973 | 330,000 compounds, 1.5% hits | recombinant SENP7, Z-RLRGG-aminoluciferin luminescence, 40 min;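 active means inhibition above about 50% at the single test dose, limit read from the data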;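 further: plate controls were DMSO with enzyme for no effect and no enzyme buffer wells for full effect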
# SENP1 FRET inh: SENP1 (human) catalytic domain inhibition. Q9P0U3. recombinant SENP1 catalytic domain, CyPet-SUMO1-YPet FRET cleavage. inhibition, % at 10 µM. 360,000 compounds, 0.21% hits. AID 624204;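 active means inhibition at least 30% at 10 µM, raw YFP signal under a set limit, fluorescence ratio 0.5 to 1.5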;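 further: 0% = enzyme with DMSO and 100% = no enzyme wells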
# Target sequence (Q9P0U3 419-644 limits assumed): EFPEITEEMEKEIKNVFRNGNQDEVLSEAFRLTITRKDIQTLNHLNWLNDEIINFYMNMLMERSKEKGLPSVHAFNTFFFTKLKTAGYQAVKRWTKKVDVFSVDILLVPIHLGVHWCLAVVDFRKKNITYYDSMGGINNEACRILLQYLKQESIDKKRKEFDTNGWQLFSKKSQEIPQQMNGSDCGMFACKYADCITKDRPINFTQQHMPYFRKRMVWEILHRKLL
#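 Material – human SENP1 catalytic domain · Input – SENP1 enzyme, 20 pM final · Compound dosing – single concentration of 10 µM compound, 0.5% DMSO final · Timing – enzyme reaction for 50 min at room temperature, dark · Measured by – FRET fluorescence in CFP and YFP emission channels · Control set – no-enzyme wells low, DMSO-plus-enzyme wells high control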
# SENP8 conf: confirmation of human SENP8 protease inhibitors; 6,200 compounds, 40% hits; Recombinant SENP8, Z-RLRGG-aminoluciferin luminescence, 60 min; shares compounds with SENP7 inh; AID 488912; inhibition, % at 12.5 µM;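 active means mean inhibition across replicates above about 50%, limit read from the data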
# SENP6 conf: confirmation of human SENP6 protease inhibitors. shares compounds with SENP7 inh. recombinant SENP6, Z-RLRGG-aminoluciferin luminescence. inhibition, % at 12.5 µM. 6,200 compounds, 58% hits. AID 488915
# SENP7 confirm: human SENP7 inhibition, confirmed; 6,200 compounds, 69% hits; AID 488917; shares compounds with SENP7 inh; recombinant SENP7, Z-RLRGG-aminoluciferin luminescence, 40 min; inhibition, % at 12.5 µM
# Casp3 select: caspase-3 inhibition (SENP selectivity assay); shares compounds with SENP7 inh; purified caspase-3, Z-DEVD-aminoluciferin luminescence, 60 min; inhibition, % at 12.5 µM; 6,200 compounds, 60% hits; AID 488918;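 active means mean inhibition above about 50%, limit read from the data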;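 further: plate controls were enzyme with DMSO for no effect and wells without caspase-3 for full effect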
# SENP luc ctr: counter-screen for SENP inhibitors: luminescence interference. 6,200 compounds, 39% hits. Pre-incubated SENP8/Z-RLRGG-aminoluciferin, luciferase luminescence interference. inhibition, % at 12.5 µM. shares compounds with SENP7 inh. AID 488919;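 active means mean inhibition above about 50% when retested at one dose, limit read from the data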;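 further: plate controls were DMSO wells with completed reaction for no effect and substrate without enzyme for full effect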
# * hit, by the source's call; i = inactive; . = no result given.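 How the source made its calls, unless noted: active means mean inhibition above about 50% in the one-dose retest (limit read from the data); inactive means the rest.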
SMILES,SENP6 inh,SENP8 block-1,SENP8 block-2,SENP7 inh,SENP1 FRET inh,SENP8 conf,SENP6 conf,SENP7 confirm,Casp3 select,SENP luc ctr
Clc1ccc(-n2nnc(-c3cccnc3)n2)cc1Cl,62*,17,19,51*,3,6,12,31,51*,8
COc1cc(OC)c(NC(=O)CC2SC(N)=NC2=O)cc1Cl (centres undefined),.,3,.,.,2,.,.,.,.,.
O=C(O)c1ccc(/C=N/Nc2cccc(C(F)(F)F)c2)cc1,6,-54,-3,-25,-16,.,.,.,.,.
OC[C@@H]1CN(Cc2ccc(-c3ccccc3)cc2)C[C@H](n2cnc3c(NCc4ccncc4)ncnc32)O1,.,-4,.,.,-1,.,.,.,.,.
COc1n[nH]c(C(=O)Nc2cc(Cl)ccc2Cl)c1[N+](=O)[O-],55*,14,7,10,0,19,18,42,26,6
Nc1ccc(N=Nc2ccccc2O)c(N)c1,83*,40,70*,79*,6,77*,81*,95*,57*,82*
CCN(c1ccccc1)c1cc2ccccc2c(=O)[nH]1,88*,-201,92*,86*,-49,20,61*,43,17,-3
O=C(O)c1cccc(-n2cc(-c3cccc(C(F)(F)F)c3)cn2)c1,85*,22,78*,59*,-1,-6,87*,97*,11,91*
CC(Cc1ccc(Cl)cc1)N1CCC(n2nccc2NC(=O)C2CCCC2)CC1 (centres undefined),-6,2,3,-8,-16,.,.,.,.,.
COc1cccc(NS(=O)(=O)NC(=O)c2cn(C)c3ccccc23)c1,2,8,-2,6,-3,.,.,.,.,.
Clc1ccc(Sc2cnc3ccccc3n2)cc1,-5,-4,-22,-7,-4,.,.,.,.,.
Cc1c(N2C(=O)/C(=C3/C(=O)N(C)c4ccccc43)SC2=S)c(=O)n(-c2ccccc2)n1C,11,14,3,-7,2,.,.,.,.,.
Cc1cc(C)cc(NC(=S)Nc2cccc3cnccc23)c1,81*,-122,81*,37,-5,6,19,4,-3,-3
Cc1ccc(/C=C(\C#N)C(=O)NC(C)C)o1,-4,10,-2,0,2,.,.,.,.,.
Clc1ccc(COn2nnc3ccccc32)c(Cl)c1,60*,-8,10,36,2,46,46,77*,36,47
COc1ccc(C(=O)N[C@H](C(=O)OCCCOC(=O)[C@@H](NC(=O)c2ccc(OC)cc2)C(C)C)C(C)C)cc1,.,10,.,.,2,.,.,.,.,.
CCC(=O)Nc1cccc2cccnc12,3,8,0,-11,-1,.,.,.,.,.
COc1ccc(C2=Nc3ccccc3OC2)cc1,71*,i,35,56*,0,98*,99*,102*,95*,90*
O=C(O)c1ccc(N/N=C/c2cc3c(cc2[N+](=O)[O-])OCO3)cc1,-8,20,16,-7,1,.,.,.,.,.
O=C(O)c1ccccc1N=Nc1c(O)[nH]c2ccc([N+](=O)[O-])cc12,99*,29,95*,94*,-6,98*,98*,101*,94*,37
COc1cccc(C(=O)Nc2ccc(F)c(F)c2F)c1,41,12,12,51*,1,44,41,77*,70*,53*
N#CC(Cc1ccc(OC(F)F)cc1)c1nc2ccccc2[nH]1 (centres undefined),93*,-22,80*,64*,-7,92*,91*,100*,88*,91*
Clc1cccc(OCc2nc(-c3ccncc3)no2)c1,-13,7,-12,4,1,.,.,.,.,.
Clc1ccccc1Nc1nc(-c2cccnc2)cs1,88*,20,74*,83*,2,89*,86*,97*,66*,53*
CC(=O)c1ccc(NC(=O)CCOc2cc(C)ccc2C)cc1,3,26,1,0,1,.,.,.,.,.
SMILES,SENP6 inh,SENP8 block-1,SENP8 block-2,SENP7 inh,SENP1 FRET inh,SENP8 conf,SENP6 conf,SENP7 confirm,Casp3 select,SENP luc ctr
Oc1cccc(/C=N/N(Cc2ccccc2)c2ccccc2)c1,-33,13,6,18,-1,.,.,.,.,.
O=C(Nc1ccc(O)cc1C(=O)O)c1cccc(Br)c1,95*,18,88*,83*,-8,94*,92*,98*,90*,92*
Brc1cc2c(cc1-c1nc3ccccc3s1)OCO2,17,6,-11,0,3,.,.,.,.,.
COc1ccc(-c2cccc(C(=O)Nc3cccc(C(=O)O)c3)c2)cc1,84*,0,53*,59*,1,69*,83*,96*,20,77*
Cc1nc2ccc(NC(=O)c3ccc(Cl)nc3)cc2s1,92*,3,-5,1,-8,2,-5,-9,8,-5
Cc1occc1C(=O)Nc1cccc2ccccc12,96*,-34,91*,95*,-3,10,96*,102*,91*,94*
Nc1nc2ccc(-c3nc4ccccc4o3)cc2s1,50,i,37,35,-25,.,.,.,.,.
O=C(Nc1nccs1)c1ccc2ccccc2c1,73*,-1,69*,72*,-2,81*,80*,93*,71*,80*
O=C(NCC1CCCN1S(=O)(=O)c1ccccc1)C(=O)NC1CC1 (centres undefined),-9,19,5,-1,0,.,.,.,.,.
Cc1ccc(Sc2ncccc2N)cc1,67*,-32,20,25,-13,-25,-16,-12,-10,-4
CC(=O)c1ccc(N2C(=NC(=O)C3CCCCC3)SC3CS(=O)(=O)CC32)cc1 (centres undefined),15,14,9,-2,2,.,.,.,.,.
CCc1ccc(C(=O)C(C)OC(=O)C2COc3ccccc3O2)cc1 (centres undefined),-6,19,-15,-8,4,.,.,.,.,.
c1csc(-c2cn3ccc4ccccc4c3n2)c1,89*,-436,80*,86*,-7,11,90*,99*,82*,84*
CC(C)S(=O)(=O)c1nsc2nc(=O)c(/C=C3\C=Nc4ccccc43)c(N)n12,2,-138,7,12,-34,.,.,.,.,.
